From article PMC3769689 (Journal of medicinal chemistry, 2013)
Entries after “also recorded” stand apart in the source; their conditions may differ. One block for each compound: values may come before it.

Key:
mGlu3 [1] = target: T1, mGlu3 (Rattus norvegicus, UniProt P31422); assay: mGlu3 calcium mobilization assay; type: cell-based
rat IV PK = type: in vivo; conditions: plasma
rat microsomal clearance = type: in vitro ADME; conditions: for Rat CLHEP: predicted hepatic clearance in vitro; for Rat CLHEP / CLint scaled at 1 µM: rat; for CLint scaled at 1 µM: microsomes
mGlu3 [2] = target: T1, mGlu3; conditions: cited from earlier work
mGlu3 [3] = target: T1, mGlu3; assay: progressive fold shift assay with glutamate; type: cell-based
DAT = DAT (Homo sapiens, UniProt Q01959); assay: functional activity at DAT
Sequence of DAT (Q01959 whole entry): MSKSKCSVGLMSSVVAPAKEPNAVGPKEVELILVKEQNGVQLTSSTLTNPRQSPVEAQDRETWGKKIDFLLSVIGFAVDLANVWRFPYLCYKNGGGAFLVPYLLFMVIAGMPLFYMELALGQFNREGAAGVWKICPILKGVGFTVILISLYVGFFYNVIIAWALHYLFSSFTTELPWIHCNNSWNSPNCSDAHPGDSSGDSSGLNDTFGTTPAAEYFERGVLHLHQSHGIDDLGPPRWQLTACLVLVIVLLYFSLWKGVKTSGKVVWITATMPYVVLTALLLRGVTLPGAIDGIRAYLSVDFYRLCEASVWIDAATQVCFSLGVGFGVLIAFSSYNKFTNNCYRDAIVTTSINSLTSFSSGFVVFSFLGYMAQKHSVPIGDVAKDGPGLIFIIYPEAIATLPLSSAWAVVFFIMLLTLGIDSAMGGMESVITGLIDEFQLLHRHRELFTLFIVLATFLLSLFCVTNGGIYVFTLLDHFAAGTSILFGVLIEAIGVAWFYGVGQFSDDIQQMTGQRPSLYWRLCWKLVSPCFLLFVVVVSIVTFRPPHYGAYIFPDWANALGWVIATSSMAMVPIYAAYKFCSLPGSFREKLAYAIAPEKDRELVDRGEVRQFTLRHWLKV

mGlu5 = mGlu5 (Homo sapiens, UniProt P41594); assay: mGluR selectivity, mGlu5; type: cell-based
mGlu6 = mGlu6 (Homo sapiens, UniProt O15303); assay: mGluR selectivity, mGlu6; type: cell-based
Sequence of mGlu6 (O15303 25-877): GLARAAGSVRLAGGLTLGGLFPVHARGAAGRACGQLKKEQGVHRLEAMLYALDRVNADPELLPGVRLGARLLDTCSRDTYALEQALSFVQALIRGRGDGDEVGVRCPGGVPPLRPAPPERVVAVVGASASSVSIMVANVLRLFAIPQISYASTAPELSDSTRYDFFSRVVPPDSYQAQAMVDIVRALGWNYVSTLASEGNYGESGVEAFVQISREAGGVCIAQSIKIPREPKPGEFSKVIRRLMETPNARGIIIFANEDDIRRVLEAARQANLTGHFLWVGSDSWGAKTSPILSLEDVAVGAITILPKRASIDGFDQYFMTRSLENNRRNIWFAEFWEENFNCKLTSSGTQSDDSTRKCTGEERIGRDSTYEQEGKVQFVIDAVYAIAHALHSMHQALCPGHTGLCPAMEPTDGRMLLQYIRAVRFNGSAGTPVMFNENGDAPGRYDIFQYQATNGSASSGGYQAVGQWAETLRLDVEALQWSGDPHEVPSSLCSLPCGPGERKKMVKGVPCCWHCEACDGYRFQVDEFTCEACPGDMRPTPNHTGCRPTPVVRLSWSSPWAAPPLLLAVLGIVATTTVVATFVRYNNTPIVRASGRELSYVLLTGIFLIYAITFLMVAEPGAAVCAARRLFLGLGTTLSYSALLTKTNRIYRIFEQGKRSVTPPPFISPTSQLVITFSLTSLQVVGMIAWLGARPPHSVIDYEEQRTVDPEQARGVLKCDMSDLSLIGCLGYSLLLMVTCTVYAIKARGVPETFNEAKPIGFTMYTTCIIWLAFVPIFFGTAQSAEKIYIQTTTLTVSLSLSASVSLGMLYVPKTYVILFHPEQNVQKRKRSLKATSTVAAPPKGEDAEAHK

[4] = metabolite identification; type: in vitro ADME
mGlu4 = mGlu4 (Homo sapiens, UniProt Q14833); assay: mGluR selectivity, mGlu4; type: cell-based
mGlu7 = mGlu7 (Homo sapiens, UniProt Q14831); assay: mGluR selectivity, mGlu7; type: cell-based
Sequence of mGlu7 (Q14831 35-915): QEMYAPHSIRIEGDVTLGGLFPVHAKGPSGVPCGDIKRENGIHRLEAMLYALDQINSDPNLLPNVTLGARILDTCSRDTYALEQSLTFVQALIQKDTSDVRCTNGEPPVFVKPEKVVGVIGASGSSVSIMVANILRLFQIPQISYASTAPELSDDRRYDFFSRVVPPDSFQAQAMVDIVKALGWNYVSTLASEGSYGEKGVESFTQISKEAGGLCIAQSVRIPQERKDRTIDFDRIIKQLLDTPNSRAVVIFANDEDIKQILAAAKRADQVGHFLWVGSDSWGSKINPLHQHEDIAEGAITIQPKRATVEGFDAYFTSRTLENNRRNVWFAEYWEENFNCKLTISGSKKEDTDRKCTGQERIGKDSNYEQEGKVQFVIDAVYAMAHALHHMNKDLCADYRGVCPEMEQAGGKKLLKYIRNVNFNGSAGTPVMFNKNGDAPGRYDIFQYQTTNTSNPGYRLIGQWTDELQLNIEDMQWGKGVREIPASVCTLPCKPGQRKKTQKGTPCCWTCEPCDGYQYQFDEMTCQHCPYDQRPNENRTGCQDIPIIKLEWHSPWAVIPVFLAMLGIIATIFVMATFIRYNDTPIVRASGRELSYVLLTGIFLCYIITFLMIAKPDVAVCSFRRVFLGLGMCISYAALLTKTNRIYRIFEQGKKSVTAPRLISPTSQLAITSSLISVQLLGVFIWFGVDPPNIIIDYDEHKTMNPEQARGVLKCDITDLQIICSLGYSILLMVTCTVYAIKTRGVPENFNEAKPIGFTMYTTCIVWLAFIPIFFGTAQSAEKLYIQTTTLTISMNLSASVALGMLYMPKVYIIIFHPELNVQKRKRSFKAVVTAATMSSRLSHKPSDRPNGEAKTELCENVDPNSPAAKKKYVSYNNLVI

mGlu1 = mGlu1 (Homo sapiens, UniProt Q13255); assay: mGluR selectivity, mGlu1; type: cell-based
5-HT2B = 5-HT2B (Homo sapiens, UniProt P41595); assay: functional activity at 5-HT2B
Sequence of 5-HT2B (P41595 whole entry): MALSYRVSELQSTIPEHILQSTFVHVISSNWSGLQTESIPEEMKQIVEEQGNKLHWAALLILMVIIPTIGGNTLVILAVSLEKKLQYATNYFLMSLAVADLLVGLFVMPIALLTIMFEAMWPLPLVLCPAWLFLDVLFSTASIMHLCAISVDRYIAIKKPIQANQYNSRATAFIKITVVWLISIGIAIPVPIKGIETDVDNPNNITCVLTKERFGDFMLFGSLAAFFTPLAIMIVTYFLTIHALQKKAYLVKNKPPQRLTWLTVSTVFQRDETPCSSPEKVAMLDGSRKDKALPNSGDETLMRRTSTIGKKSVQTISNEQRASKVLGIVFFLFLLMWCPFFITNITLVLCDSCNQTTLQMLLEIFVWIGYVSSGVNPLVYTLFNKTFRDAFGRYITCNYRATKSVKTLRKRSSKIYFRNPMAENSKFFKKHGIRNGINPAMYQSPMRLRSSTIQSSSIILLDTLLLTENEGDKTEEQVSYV

[5] = mouse tissue distribution study; type: in vivo; conditions: cassette, IP
Procedure, shortened: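 Mice received the test compounds together as a cassette by intraperitoneal injection. Plasma and brain tissue were then analysed by LC/MS/MS to measure compound exposure in each and derive the brain-to-plasma ratio.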

mGlu3 [6] = target: T1, mGlu3; assay: probe dependence, glutamate vs LY379268; type: cell-based; conditions: glutamate vs LY379268 as agonist
mGlu8 = mGlu8 (Homo sapiens, UniProt O00222); assay: mGluR selectivity, mGlu8; type: cell-based
Sequence of mGlu8 (O00222 34-908): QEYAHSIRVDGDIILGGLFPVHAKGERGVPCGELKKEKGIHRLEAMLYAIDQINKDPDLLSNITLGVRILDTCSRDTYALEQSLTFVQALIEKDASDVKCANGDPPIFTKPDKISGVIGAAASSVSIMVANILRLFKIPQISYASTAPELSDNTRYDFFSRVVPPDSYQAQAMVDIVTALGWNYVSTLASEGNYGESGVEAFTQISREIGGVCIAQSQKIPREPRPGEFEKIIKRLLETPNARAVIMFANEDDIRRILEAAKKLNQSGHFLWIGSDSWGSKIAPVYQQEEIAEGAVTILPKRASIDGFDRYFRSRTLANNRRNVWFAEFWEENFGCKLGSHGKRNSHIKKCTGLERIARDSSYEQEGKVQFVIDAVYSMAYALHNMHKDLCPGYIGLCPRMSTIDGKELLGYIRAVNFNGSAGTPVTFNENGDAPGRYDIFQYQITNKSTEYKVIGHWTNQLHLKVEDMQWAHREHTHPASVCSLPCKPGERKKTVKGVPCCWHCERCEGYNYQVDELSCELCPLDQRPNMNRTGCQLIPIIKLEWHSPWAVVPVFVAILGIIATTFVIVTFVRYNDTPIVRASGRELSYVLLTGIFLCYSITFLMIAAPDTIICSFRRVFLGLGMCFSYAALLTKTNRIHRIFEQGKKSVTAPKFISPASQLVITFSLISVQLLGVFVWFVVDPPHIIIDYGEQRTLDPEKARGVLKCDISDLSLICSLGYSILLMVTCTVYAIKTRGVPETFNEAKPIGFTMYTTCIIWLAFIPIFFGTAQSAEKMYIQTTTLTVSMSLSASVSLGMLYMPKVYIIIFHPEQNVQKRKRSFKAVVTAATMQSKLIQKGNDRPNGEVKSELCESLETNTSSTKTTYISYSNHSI

in vivo rat PK = conditions: 10 mg/kg
[7] = human microsomal clearance; type: in vitro ADME

T1 sequence (P31422 23-879): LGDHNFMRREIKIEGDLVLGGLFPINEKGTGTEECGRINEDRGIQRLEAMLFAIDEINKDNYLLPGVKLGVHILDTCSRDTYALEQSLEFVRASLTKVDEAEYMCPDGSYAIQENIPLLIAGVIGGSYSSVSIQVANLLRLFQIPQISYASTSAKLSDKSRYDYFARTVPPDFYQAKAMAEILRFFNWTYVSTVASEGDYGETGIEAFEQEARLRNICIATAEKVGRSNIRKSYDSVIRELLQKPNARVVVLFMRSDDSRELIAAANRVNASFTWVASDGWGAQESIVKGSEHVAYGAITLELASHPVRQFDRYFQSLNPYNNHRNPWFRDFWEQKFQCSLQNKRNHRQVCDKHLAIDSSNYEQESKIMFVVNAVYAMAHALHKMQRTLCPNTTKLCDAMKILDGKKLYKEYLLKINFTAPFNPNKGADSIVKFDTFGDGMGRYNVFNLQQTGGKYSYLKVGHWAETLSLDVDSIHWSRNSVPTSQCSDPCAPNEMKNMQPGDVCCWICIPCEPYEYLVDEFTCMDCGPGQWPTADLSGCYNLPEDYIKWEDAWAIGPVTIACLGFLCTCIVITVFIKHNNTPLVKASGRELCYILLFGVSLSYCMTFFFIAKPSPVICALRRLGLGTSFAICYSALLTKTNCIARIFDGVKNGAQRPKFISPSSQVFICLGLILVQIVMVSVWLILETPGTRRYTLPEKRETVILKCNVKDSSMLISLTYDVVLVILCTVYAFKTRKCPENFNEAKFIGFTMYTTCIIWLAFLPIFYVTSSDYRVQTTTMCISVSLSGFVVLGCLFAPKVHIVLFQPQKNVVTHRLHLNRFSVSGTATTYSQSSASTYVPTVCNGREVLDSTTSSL

mGlu3 NAM activity (in words) (mGlu3 [1]): lost
SMILES: COc1ccc(C#Cc2ccc(C(=O)N3CCCC(OC)C3)cc2)cc1 (centres unmarked) [8b]

Vd (rat IV PK): 0.22 L/kg | clearance (rat IV PK): 6.2 mL/min/kg | Rat CLHEP (rat microsomal clearance): 52.7 mL/min/kg | CLint scaled at 1 µM (rat microsomal clearance): 214 mL/min/kg
SMILES: COc1ccc(C#Cc2ccc(C(=O)N3CCC[C@@H](O)C3)cc2)cc1 [8d]

Further lines, the compound ahead of its results:

SMILES: COc1ccc(C#Cc2ccc(C(=O)N3CCC[C@@H](CO)C3)cc2)cc1 [compound 3]
selectivity vs. mGlu2 (mGlu3 [2]): > 15 fold

SMILES: COc1ccc(C#Cc2ccc(C(=O)N3CCC[C@@H](O)C3)c(F)c2)cc1 [compound 9]
Vd (rat IV PK): 0.21 L/kg | clearance (rat IV PK): 5.2 mL/min/kg | mode of antagonism with respect to glutamate (mGlu3 [3]): non-competitive antagonism; also recorded: non-competitive decrease in the EC80 | functional activity at DAT (DAT): no functional activity | Rat CLHEP (rat microsomal clearance): 54.1 mL/min/kg | CLint scaled at 1 µM (rat microsomal clearance): 239 mL/min/kg | stability in rat microsomes (rat microsomal clearance; words): unstable | IC50 (mGlu5): > 30 µM | IC50 (mGlu6): > 30 µM | major metabolite [4]: P450-mediated O-demethylation | IC50 (mGlu4): > 30 µM | IC50 (mGlu7): > 30 µM | mGlu3 NAM activity (in words) (mGlu3 [1]): sub-micromolar | IC50 (mGlu1): > 30 µM | functional activity at 5-HT2B (5-HT2B): no functional activity | BrainAUC [5]: 3.37 µM | plasmaAUC [5]: 3.71 µM | probe dependence (mGlu3 [6]): no differences; also recorded: equipotent and efficacious | IC50 (mGlu8): > 30 µM | Brain AUC0-6 (in vivo rat PK; IP, 0-6 h): 9.6 µM·h | Kp (in vivo rat PK; brain and plasma, ip): 0.3 | AUC(0-t) (in vivo rat PK; plasma, ip): 33.1 µM·h | Human CLHEP ([7]; predicted hepatic clearance in vitro, human): 18.9 mL/min/kg | stability in human microsomes ([7]; words): unstable

SMILES: COc1ccc(C#Cc2ccc(C(=O)N3CCC[C@@H](O)C3)cc2F)cc1 [compound 10]
mGlu3 NAM activity (in words) (mGlu3 [1]): sub-micromolar

SMILES: [2H]C([2H])([2H])Oc1ccc(C#Cc2ccc(C(=O)N3CCC[C@@H](O)C3)cc2)cc1 [compound 11]
Vd (rat IV PK): 0.21 L/kg | clearance (rat IV PK): 3.3 mL/min/kg | Rat CLHEP (rat microsomal clearance): 40.7 mL/min/kg | CLint scaled at 1 µM (rat microsomal clearance): 97.3 mL/min/kg

SMILES: [2H]C([2H])([2H])Oc1ccc(C#Cc2ccc(C(=O)N3CCC[C@@H](O)C3)c(F)c2)cc1 [compound 12]
Vd (rat IV PK): 0.18 L/kg | clearance (rat IV PK): 2.9 mL/min/kg | Rat CLHEP (rat microsomal clearance): 35.9 mL/min/kg
